The values that follow come from ChEMBL document CHEMBL1165879, “Benzimidazole derivatives related to 2,3-acrylonitriles, benzimidazo[1,2-a]quinolines and fluorenes: synthesis, antitumor evaluation in vitro and crystal structure determination” (Eur J Med Chem, 2010).

In general, IC50 refers to the concentration that gives 50% inhibition. Higher therefore signals weaker potency. Broadly, the ΔTm is the shift of the melting midpoint relative to a reference.

The test system of experiment [1] is HeLa. The experiment in a line: Cytotoxicity against human HeLa cells after 72 hrs by MTT assay. In kind it is functional, cell-based. Summed up:
(§1)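 Cells grown with FBS, 2 mM L-glutamine, penicillin and streptomycin at 37 °C, 5% CO2, humidified. Seeded in 96-well plates on day 0 at densities set by population doubling time. Five 10-fold dilutions (10^-8 to 10^-4 mol/L), freshly prepared, then 72 h exposure, modified NCI DTP method. Three individual experiments. IC50 from dose-response curves by linear regression.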
(Tetrazolium dyes change colour on reduction, which living cells bring about.)

The test system of experiment [2] is MCF7. The experiment is described as follows: Cytotoxicity against human MCF7 cells after 72 hrs by MTT assay. In kind it is functional, cell-based. As to conditions: MCF7, 72 h. Summed up: as §1
For experiment [3], the system named is NCI-H460. The experiment in a line: Cytotoxicity against human H460 cells after 72 hrs by MTT assay. The experiment is classed as functional, cell-based. As to conditions: NCI-H460, 72 h. Summed up: as §1
Experiment [4] has as its system SW-620. The experiment in a line: Cytotoxicity against human SW620 cells after 72 hrs by MTT assay. In kind it is functional, cell-based. The note with it: SW-620, 72 h. Summed up: as §1
In experiment [5] the test system is Calf thymus DNA. The experiment is described as follows: Binding affinity to calf thymus DNA assessed as change in melting temperature at compound/polynucleotide ratio 0.3 in sodium cacodylate buffer at pH 7. As to conditions: Bos taurus.
Experiment [6] relates to MIA PaCa-2. The experiment is described as follows: Cytotoxicity against human MIAPaCa2 cells after 72 hrs by MTT assay. As to conditions: MIA PaCa-2, 72 h. The experiment is classed as functional, cell-based. In short, it runs like this: as §1
Experiment [7] relates to Calf thymus DNA. The experiment is described as follows: Binding affinity to calf thymus DNA assessed as change in melting temperature at compound/polynucleotide ratio 3 in sodium cacodylate buffer at pH 7. The experiment is classed as nucleic-acid assay. As to conditions: Bos taurus; in the assay text read “compound/polynucleotide ratio 0.3” for “compound/polynucleotide ratio 3”. Summed up:
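Thermal melting of ct-DNA, alone and with compound, in sodium cacodylate buffer pH 7.0, I = 0.05 mol dm^-3, DMSO under 1%. Absorbance at 260 nm followed against temperature, heated at 1 °C per minute. Ligand absorbance subtracted and scale normalized. Tm taken as transition midpoint, from the first-derivative maximum or graphically by tangent.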

As to `COc1ccc(OC)c(/C=C(\C#N)c2nc3ccccc3[nH]2)c1`, the concentration for half-maximal inhibition (IC50) in experiment [1] amounted to 1 µM; in experiment [2], 12 µM; in experiment [3], 27 µM; in experiment [4] it was 23 µM; in experiment [6], 0.8 µM. Further, in experiment [5], the ΔTm was found to be 3 °C.
In the case of `N#C/C(=C\c1ccco1)c1nc2ccccc2[nH]1`, the IC50 in experiment [1] is 25 µM; in experiment [2] it was 17 µM; in experiment [3], more than 50 µM; in experiment [4] it was more than 50 µM; in experiment [6], 28 µM.
In the case of `COc1cccc2c1C(=O)c1c(O)c3c(c(O)c1C2=O)C[C@@](O)(C(=O)CO)C[C@@H]3O[C@H]1C[C@H](N)[C@H](O)[C@H](C)O1` [DOXORUBICIN], the figures for the IC50 in experiment [2] and in experiment [6] were 0.04 µM and 0.01 µM, respectively.
Regarding `N#Cc1cc2ccncc2n2c1nc1ccccc12`, the IC50 in experiment [1] is 45 µM; in experiment [2], 67 µM; in experiment [3], 57 µM; in experiment [4], 30 µM; in experiment [6], 32 µM.
The matching figures for `N#C/C(=C\c1ccc(Br)cc1)c1nc2ccccc2[nH]1`: 9 µM, 19 µM, more than 50 µM, more than 50 µM and 46 µM.
As to `Cn1ccc2cc(C#N)c3nc4ccccc4n3c21`, the IC50 in experiment [1] was found to be 0.7 µM; in experiment [2], 11 µM; in experiment [3], 22 µM; in experiment [4], 25 µM; in experiment [6] it was 4 µM. In experiment [7], the ΔTm was determined as 2.4 °C.
`CC(=O)Nc1ccc(/C=C(\C#N)c2nc3ccccc3[nH]2)cc1`: the IC50 in experiment [1] was 3 µM; in experiment [2] it was 4 µM; in experiment [3], more than 100 µM; in experiment [4] it was more than 100 µM; in experiment [6], 48 µM.
`N#C/C(=C\c1ccc(F)cc1)c1nc2ccccc2[nH]1`: the IC50 turned out to be 15 µM in experiment [1]; 14 µM in experiment [2]; 43 µM in experiment [3]; 59 µM in experiment [4]; 18 µM in experiment [6]. Also, the ΔTm in experiment [5] came out at 3 °C.
Regarding `N#C/C(=C\c1cccs1)c1nc2ccccc2[nH]1`, the IC50 was 8 µM in experiment [1]; 30 µM in experiment [2]; more than 50 µM in experiment [3]; 48 µM in experiment [4]; more than 50 µM in experiment [6].
On to `Cc1ccc(/C=C(\C#N)c2nc3ccccc3[nH]2)cc1`, for which the IC50 came to 20 µM in experiment [1]; 8 µM in experiment [2]; 81 µM in experiment [3]; 87 µM in experiment [4]; 32 µM in experiment [6]. In addition, the ΔTm in experiment [7] was 2.9 °C.
Turning to `CCN(CC)c1ccc(/C=C(\C#N)c2nc3ccccc3[nH]2)c(O)c1`, the IC50 in experiment [1] was determined as 3 µM; in experiment [2], 2 µM; in experiment [3], 11 µM; in experiment [4], 10 µM; in experiment [6] it was 3 µM.
For `N#Cc1cc2ccsc2n2c1nc1ccccc12`, the IC50 was 19 µM in experiment [1]; 31 µM in experiment [2]; 30 µM in experiment [3]; 16 µM in experiment [4]; 28 µM in experiment [6].
On to `N#C/C(=C\c1cnc[nH]1)c1nc2ccccc2[nH]1`, for which the IC50 in experiment [1] is 40 µM; in experiment [2] it was 92 µM; in experiment [3], more than 100 µM; in experiment [4], 70 µM; in experiment [6], 30 µM.
`N#Cc1cc2ccc(Br)cc2n2c1nc1ccccc12`: the IC50 in experiment [1] was 20 µM; in experiment [2] it was 37 µM; in experiment [3], 37 µM; in experiment [4] it was 13 µM; in experiment [6], more than 50 µM.
Turning to `Cc1ccc2cc(C#N)c3nc4ccccc4n3c2c1`, the IC50 was more than 100 µM in experiment [1]; 70 µM in experiment [2]; more than 100 µM in experiment [3]; more than 100 µM in experiment [4]; more than 100 µM in experiment [6]. In addition, the ΔTm in experiment [7] worked out at 4.8 °C.
With `N#Cc1cc2ccc(F)cc2n2c1nc1ccccc12`, the IC50 in experiment [1] was 29 µM; in experiment [2] it was 50 µM; in experiment [3], 26 µM; in experiment [4] it was 22 µM; in experiment [6], 28 µM. The ΔTm in experiment [7] stood at 4.4 °C.
Consider `N#Cc1ccc2cc(C#N)c3nc4ccccc4n3c2c1`, for which the IC50 is 16 µM in experiment [1]; more than 50 µM in experiment [2]; 23 µM in experiment [3]; 14 µM in experiment [4]; more than 50 µM in experiment [6].
Consider `N#C/C(=C\c1ccncc1)c1nc2ccccc2[nH]1`, for which the IC50 in experiment [1] worked out at 21 µM; in experiment [2] it was 9 µM; in experiment [3] it was 78 µM; in experiment [4] it was 42 µM; in experiment [6], 57 µM.
The matching figures for `CN(C)c1ccc(/C=C(\C#N)c2nc3ccccc3[nH]2)cc1`: more than 50 µM, 4 µM, more than 50 µM, more than 50 µM and 26 µM.
The matching figures for `CC(=O)Nc1ccc2cc(C#N)c3nc4ccccc4n3c2c1`: 2 µM, 5 µM, 90 µM, 5 µM and 2 µM.
For the compound `Cn1cccc1/C=C(\C#N)c1nc2ccccc2[nH]1`, the IC50 in experiment [1] came out at 0.8 µM; in experiment [2] it was 13 µM; in experiment [3], 26 µM; in experiment [4], 30 µM; in experiment [6], 4 µM. For the same compound, the ΔTm in experiment [7] amounted to 0.4 °C.
For `COc1ccc(OC)c2c1cc(C#N)c1nc3ccccc3n12`, the IC50 in experiment [1] amounted to 5 µM; in experiment [2], 31 µM; in experiment [3], 14 µM; in experiment [4], 6 µM; in experiment [6], 23 µM. Besides, the ΔTm in experiment [7] stood at 4.2 °C.
